{"source": "paper PMC9847367", "about": "(European Journal of Medicinal Chemistry, 2023)", "key": {"chymotrypsin": {"target": "chymotrypsin (Bos taurus, UniProt P00766)", "experiment": "Enzymatic selectivity assay against chymotrypsin", "format": "biochemical", "procedure,_shortened": "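Bovine chymotrypsin (5 nM final) was preincubated for 10 min with serial dilutions of test compound in phosphate-buffered saline, pH 7.4. The reaction was started with N-succinyl-AAPF-AMC (10 μM final). Fluorescence (ex 380 nm/em 460 nm) was read every 1 min for 10 min. Reaction rates relative to DMSO controls gave the inhibition profiles.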"}, "SARS-CoV-2 3CL^pro": {"target": "SARS-CoV-2 3CL^pro (Severe acute respiratory syndrome coronavirus 2, UniProt P0DTD1)", "format": "biochemical"}}, "note": "Structures can show the parent of a compound that is named as a salt."}
{"smiles": "C/N=c1\\nc(-c2ccc(F)cc2)n(-c2ccccc2)s1", "note": "[6g, 3-(4-fluorophenyl)-N-methyl-2-phenyl-1,2,4-thiadiazol-5(2H)-imine hydrobromide salt]", "values": [{"measurement": "IC50", "setting": "chymotrypsin", "value": "> 100", "unit": "µM"}, {"measurement": "inhibitory activity with the addition of 4 mM DTT", "setting": "SARS-CoV-2 3CL^pro", "value": "lost their inhibitory activity"}]}
{"smiles": "C/N=c1\\nc(-c2ccccc2)n(-c2ccccc2)s1", "note": "[6a, N-methyl-2,3-diphenyl-1,2,4-thiadiazol-5(2H)-imine hydrobromide salt]", "values": [{"measurement": "IC50", "setting": "chymotrypsin", "value": "> 100", "unit": "µM"}, {"measurement": "inhibitory activity with the addition of 4 mM DTT", "setting": "SARS-CoV-2 3CL^pro", "value": "lost their inhibitory activity"}]}
